In the library only some 1.1% were active in any assay of this set; here they are far more common.
thrombin 1536: blocks human thrombin protease activity; 220,000 tested, 0.26% active; alpha-thrombin, Boc-VPR-AMC fluorogenic substrate cleavage; inhibition, % at 5 µM; AID 1046;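 active means inhibition at or above 40%; inactive means inhibition below 40%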;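 further: 0% = enzyme with no compound and 100% = wells without enzyme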
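System – human alpha-thrombin · Medium – pH 7.5 Tris (50 mM) with NaCl 150 mM, Tween 20 0.05% · Compound – single-point dosing at 5 µM, 0.2% DMSO · Incubation – enzyme reaction carried out at room temperature · Technique – fluorescence of released AMC, ex 355 nm, em 460 nm · Read-out basis – % inhibition of thrombin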
hK5 inh: inhibitors of human kallikrein 5; recombinant hK5, fluorogenic AMC substrate cleavage; inhibition, % at 5 µM; 210,000 tested, 0.59% active; AID 873;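 active means inhibition of 40% or more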;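 further: 0% = enzyme controls without compound and 100% = no-enzyme blanks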
FXIIa inh 1536: blocks human coagulation factor XIIa protease activity; P00748; 220,000 tested, 0.3% active; inhibition, % at 5 µM; purified FXIIa, Boc-QGR-AMC fluorogenic substrate, 2 h; in the data active means inhibition above about 40%;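 further: 0% = enzyme with no compound and 100% = blank without enzyme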
FXIa inh: inhibitors of human coagulation factor XIa; P03951; purified FXIa, Boc-Glu-Ala-Arg-AMC fluorogenic substrate; inhibition, % at 5 µM; 220,000 tested, 0.14% active; AID 798;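 active means inhibition of at least 40%; inactive means inhibition below 40%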;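 further: fluorescence of freed AMC excited at 355 nm; 0% = enzyme without compound and 100% = no enzyme blank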
Target sequence (P03951 19-387 limits assumed): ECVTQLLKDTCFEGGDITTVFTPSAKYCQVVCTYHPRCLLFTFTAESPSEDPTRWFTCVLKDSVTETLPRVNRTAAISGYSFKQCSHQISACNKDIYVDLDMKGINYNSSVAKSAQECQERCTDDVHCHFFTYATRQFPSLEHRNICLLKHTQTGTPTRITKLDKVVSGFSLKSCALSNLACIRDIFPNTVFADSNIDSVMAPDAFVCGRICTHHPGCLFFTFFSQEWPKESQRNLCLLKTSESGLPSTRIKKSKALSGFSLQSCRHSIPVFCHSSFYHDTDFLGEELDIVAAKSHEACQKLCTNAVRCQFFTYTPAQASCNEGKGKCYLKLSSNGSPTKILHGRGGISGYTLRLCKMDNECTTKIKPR
Target sequence (P03951 388-625 limits assumed): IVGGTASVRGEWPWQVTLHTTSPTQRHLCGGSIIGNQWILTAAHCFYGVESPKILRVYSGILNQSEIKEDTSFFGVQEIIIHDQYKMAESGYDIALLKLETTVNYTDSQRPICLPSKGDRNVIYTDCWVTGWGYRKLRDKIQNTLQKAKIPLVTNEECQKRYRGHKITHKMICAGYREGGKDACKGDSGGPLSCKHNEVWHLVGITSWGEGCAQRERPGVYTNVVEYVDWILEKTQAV
Tb hexokinase: T. brucei hexokinase 1 inhibition; recombinant TbHK1, G6PDH-coupled NADH A340; inhibition, % at 10 µM; 220,000 tested, 0.11% active; AID 1430;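 active means inhibition of 50% or more in the single-dose primary screen; inactive means inhibition below 50%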
* marks the source's active call; other numbers are inactive results; nt = no result shown.

SMILES	thrombin 1536	hK5 inh	FXIIa inh 1536	FXIa inh	Tb hexokinase
O=C(O)c1cc([N+](=O)[O-])c(NCCC2=CCCCC2)c([N+](=O)[O-])c1	13.9	8.3	6.2	2.2	7.0
Cc1cccc(OCCn2c(-c3ccco3)nc3ccccc32)c1	17.7	48.3*	21.9	-6.4	6.6
Cc1ccc(-c2c[n+](CC(=O)Nc3nc(-c4ccc(F)cc4)cs3)c3n2CCC3)cc1	21.4	49.2*	26.6	6.0	21.0
CC(Sc1nnnn1-c1ccccc1)C(=O)Nc1ccc(Cl)cn1 (centres undefined)	16.1	51.5*	2.2	17.4	-1.8
C=C(C)c1cccc(C(C)(C)NC(=O)Nc2ccc(C(C)=O)cc2)c1	35.6	71.8*	10.9	12.3	-2.1
CCCOc1ccc(C(=O)NC(C)C(=O)O)cc1 (centres undefined)	3.0	-5.0	40.0*	18.2	4.9
Cn1c(CSCCOc2ccccc2)n[nH]c1=S	-5.0	53.4*	0.4	-9.2	1.8
Cc1nn(-c2ccccn2)c2c1C(=O)CC(C)(C)C2Br (centres undefined)	-11.9	-4.7	0.5	-3.1	-6.9
COc1cccc(CN2CCN(Cc3ccc(O)cc3)CC2CCO)c1 (centres undefined)	2.2	-4.3	-1.6	-3.3	-11.2
Cc1ccc(/C(O)=C2\C(=O)C(=O)N(CC(C)O)C2c2ccccn2)cc1 (centres undefined)	9.7	2.8	1.1	-4.5	-18.4
Cc1ccc(C)c(C(=O)NC2CC(C)(C)NC(C)(C)C2)c1	-11.3	-3.0	-8.9	-6.0	7.0
O=C(CSc1nccc(=O)[nH]1)c1cc2ccccc2o1	-5.1	46.4*	2.4	-7.1	-8.4
Cc1cc(=O)n2c(n1)SCOC2	4.8	35.0	42.8*	20.8	0.4
C=CCN(c1ccc(F)cc1)S(=O)(=O)c1cc(C(=O)OCC(=O)N(C)C2CCS(=O)(=O)C2)ccc1Cl (centres undefined)	-3.5	-3.2	1.7	-3.0	-7.7
COc1cccc(CNc2ccc([N+](=O)[O-])cc2C)c1	-9.3	9.1	10.9	1.3	2.6
Cc1nn(C)c(=S)n1-c1ccc(Cl)cc1	0.9	43.8*	30.8	28.1	6.9
Cc1csc(SCC(=O)NCc2ccccc2Cl)n1	47.6*	35.2	21.1	25.5	8.3
CCOC(=O)Cn1c(=O)oc2cc(S(=O)(=O)NCCc3ccc(C)cc3)ccc21	56.9*	57.8*	18.1	21.5	3.2
O=C(Oc1c(-c2ccccc2)c(=O)n2c3c(cccc13)CC2)c1ccc(F)cc1	-2.8	-7.9	1.9	5.4	-15.7
O=C(c1ccco1)n1nc(-c2cccnc2)nc1NCc1ccco1	96.3*	4.3	19.4	11.2	-3.0
COc1cccc2cc(C(=O)NCC3CCCO3)c(=O)oc12 (centres undefined)	104.0*	44.0*	16.8	13.8	-6.9
Cn1c(=O)c2c(nc(SCCN3CCOCC3)n2Cc2ccc(F)cc2)n(C)c1=O	10.5	52.1*	5.8	15.8	-4.7
CSc1cc(C)n(-c2ccccc2)c(=S)c1C(C)=O	20.2	46.1*	17.8	1.8	-21.4
S=C(NCC1CCCO1)Nc1ccc(Nc2ccccc2)cc1 (centres undefined)	-3.1	40.1*	25.3	29.3	9.0
O=C1CN(C(=O)COC(=O)c2oc3ccccc3c2COc2ccccc2)c2ccccc2N1	2.6	-16.8	47.0*	19.8	-12.7
SMILES	thrombin 1536	hK5 inh	FXIIa inh 1536	FXIa inh	Tb hexokinase
CC(C)(C)CC(=O)Nc1nnc(C(F)(F)F)s1	-2.4	-8.7	17.8	9.1	1.0
Cc1ccc(NC(=O)N[C@H](C(=O)O)C(C)C)c(C)c1	0.2	3.3	13.6	2.6	9.0
CCS(=O)(=O)c1ccc2oc(Nc3cccc(OC)c3)nc2c1	-2.2	0.6	10.0	0.1	0.9
CCCCn1c(SCC(=O)NNC(=O)c2ccco2)nnc1-c1ccco1	-4.0	-1.0	15.2	0.0	-2.2
CCOC(=O)N1CCN(C(=O)c2ccccc2N(C)S(C)(=O)=O)CC1	54.7*	-13.9	-4.2	-4.7	-3.4
COc1ccc(-n2nc(C(=O)c3cccs3)cc(-c3nc4ccccc4[nH]3)c2=N)cc1	57.1*	-19.2	20.5	14.4	-5.3
CCOC(=O)C(=O)N(Nc1ccc(C)cc1)c1ccc(C)cc1	10.5	33.6	24.3	50.0*	4.7
COc1cc(C(=O)Nc2ccc3c(c2)OCCO3)ccc1OC(F)F	1.2	5.5	13.0	4.8	-8.9
CCCNC(=O)COC(=O)c1ccccc1OCc1ccc(Cl)cc1	-3.7	-15.4	11.2	6.2	-3.2
OCC1(CC2CCCCO2)CCN(Cc2cccc(O)c2)CC1 (centres undefined)	-3.5	3.9	10.0	8.3	8.8
CC(=O)Nc1nnc(SCc2ccc(F)cc2)s1	12.2	55.5*	11.1	0.9	3.2
CCOC(=O)C(=CNc1ccc(C)cc1C)C(=O)OCC	-4.8	-9.6	-8.0	3.1	-16.8
CCC(C(=O)Nc1cc(C(=O)Nc2cc(C)ccn2)ccc1Cl)c1ccccc1 (centres undefined)	-7.3	-20.9	9.1	0.5	27.6
CCOC(=O)N1CCC(Nc2ncnc3c2cnn3-c2ccc(C)cc2C)CC1	17.4	44.2*	16.7	14.9	-1.0
CCC(CO)n1c(SCc2cc(=O)oc3cc(C)ccc23)nc2ccccc2c1=O (centres undefined)	2.2	-3.5	41.6*	20.8	-7.3
O=C(NCCc1ccccc1)C(=O)Nc1ccc([N+](=O)[O-])cc1	2.2	0.9	6.1	-3.2	-8.5
COc1ccc(-c2cn(-c3ccc(C)cc3C)c(=O)[nH]2)cc1OC	15.2	48.5*	35.0	30.1	0.3
COc1ccc(NC(=O)c2cccnc2N2CCCC2)cc1	24.8	59.0*	3.7	2.1	-8.2
Cc1c(C(=O)OCC(=O)N2CC(=O)Nc3ccccc32)oc2ccccc12	4.5	1.8	16.5	4.2	-9.4
CC(NC(=O)c1ccc(C(C)(C)C)cc1)C(=O)O (centres undefined)	3.4	-26.4	-13.1	-12.2	3.8
Brc1ccc(/C=N/n2cnnc2)s1	-2.4	1.6	5.6	-0.8	-37.9
CCC(C(=O)NCc1ccncc1)c1ccccc1 (centres undefined)	-3.7	-0.9	9.9	-0.1	-2.6
CCC(=O)NC(=S)Nc1ccc(NC(=S)NC(=O)c2ccccc2)cc1	-13.9	0.2	4.1	-4.3	-13.2
O=C(N/N=C/c1cccnc1)c1ccccc1OCc1ccc(Cl)cc1	2.5	4.4	7.0	1.6	-2.0
O=C(NNC(=O)c1cccnc1)Nc1ccc([N+](=O)[O-])cc1	33.6	42.0*	24.3	9.2	-20.4
COc1ccc(CC(=O)n2nc(-c3ccc(Cl)cc3)nc2NCc2ccco2)cc1	29.4	-2.8	23.7	3.4	3.5
Cc1ccc(NC(=O)/C(CN(C)C)=N\O)cc1	-1.2	10.8	41.9*	16.2	-6.3
S=C(NCc1cccs1)NCC1CCCO1 (centres undefined)	60.1*	13.7	24.9	26.0	6.8
Cc1csc2cc(-c3cccc([N+](=O)[O-])c3)c(-c3cccc([N+](=O)[O-])c3)c[n+]12	-1.8	-17.9	11.9	2.5	-53.4
COc1ccc(C(=O)c2c[nH]c(C(=O)N=CN(C)C)c2)cc1	-1.8	-4.2	2.3	-0.3	-15.1

Compound activity as filed in PubChem BioAssay.
